Screening data: PubChem, several laboratories
CD11b adhes enh = CD11b/CD18-fibrinogen binding enhancement; AID 1499; activation, % at 10 µM; 93,000 tested, 0.07% active; K562 CD11b/CD18 adhesion to fibrinogen, ATPlite luminescence;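 active = 10 µM primary screen giving 50% or more activity, confirmed by 40% or more on retest at that dose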
Rev-RRE block = inhibitors of HIV-1 Rev-RRE RNA interaction | Rev peptide-RRE RNA binding, FRET | 97,000 tested, 0.79% active | inhibition, % at 8 µM;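 active = inhibition above the screen-wide mean plus 3 SD, cut at about 35% in these data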;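 note: 0% = median DMSO wells and 100% = median Neomycin B control wells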
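assay system = Cy5-tagged RRE RNA duplex with fluorescein-tagged Rev peptide | incubation = 5 + 15 min at 25 °C | also added = labelled Rev peptide | measure = % inhibition of FRET ratio versus controls | benchmarks = DMSO wells as 0% and neomycin B wells as 100% inhibition | measured by = FRET fluorescence readout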
CD11b adhes inh = inhibitors of human CD11b/CD18 binding to fibrinogen | P05107+P11215 | K562 CD11b/CD18 adhesion to fibrinogen, ATPlite luminescence; Mn2+ added to activate the integrin | inhibition, % at 10 µM | 93,000 tested, 0.54% active | AID 1497;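 active = primary inhibition of 50% or more at 10 µM, then 40% or more on retest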
Phagocytosis inh = macrophage phagocytosis inhibition; J774A.1 macrophage IgG-bead phagocytosis, imaging; AID 1029; inhibition, % at 5 µM; 110,000 tested, 0.07% active;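 active = inhibition above the mean of the plate negative controls plus 5 SD, cut at about 13% in these data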;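 note: phagocytic index as fraction of beads internalized from green versus red external bead signal; plate controls were DMSO negative control for no effect and cytochalasin-D positive control for full effect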
EphB4 ephrin blk = antagonists of human EphB4-ephrin-B2 interaction. P54760. EphB4 LBD / TNYL-RAW-Alexa532 peptide, fluorescence polarization. inhibition, % at 7 µM. 97,000 tested, 0.15% active. AID 720;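 active = inhibition above the screen-wide mean inhibition plus 3 SD, cut at about 15% in these data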;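 note: 0% = DMSO wells and 100% = excess unlabeled TNYL-RAW peptide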
Smad3 FoxH1 inh = Smad3 (human) transcription factor binding inhibition | TR-FRET Smad3/Dy647-FoxH1 peptide binding, europium anti-His | inhibition, % at 25 µM | 88,000 tested, 0.29% active;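 active = compounds that reduce the energy-transfer binding signal between the protein and its labelled peptide by more than half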;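 note: 0% = Smad3 plus labelled peptide maximal FRET and 100% = peptide-only background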
Active calls of the source: *; . = no result shown; [ ] = another dose, or the depositor's remark. Hits are enriched below; roughly 1.3% of the tested compounds scored in any of these assays.

SMILES	CD11b adhes enh	Rev-RRE block	CD11b adhes inh	Phagocytosis inh	EphB4 ephrin blk	Smad3 FoxH1 inh
CCOCCCn1c(N)c(C(=O)Nc2sc3c(c2C(=O)OC)CCCC3)c2nc3ccccc3nc21	29	49*	12	1	-5	.
CCOC(=O)c1c(-n2c(C)cc(C=C3C(=O)NC(=S)NC3=O)c2C)sc2c1CCCC2	61	41*	3	0	2	.
CC(C)OCCCNC(=O)c1c(N)n(CC2CCCO2)c2nc3ccccc3nc12 (stereo not drawn)	.	12	.	-1	-1	8
CCn1c(O)c(C(=O)CC2NCCc3ccccc32)c(=O)n(CC)c1=S (stereo not drawn)	.	48*	.	.	-2	3
CC1(C)CCC(C)(C)c2c1ccc(O)c2Cc1c(O)ccc2c1C(C)(C)CCC2(C)C	.	.	.	.	.	50
Cc1ccc(C2(c3ccc(C)c(O)c3C)CCN(C)CC2)c(C)c1O	.	.	.	.	.	29
Cn1c(=O)cc(SCC(=O)N2CCC3(CC2)OCCO3)c2ccc(Cl)cc21	.	-1	.	.	3	56*[fluorescence artefact?]
O=C1NC(=O)N(c2ccc3c(c2)OCO3)C(=O)/C1=C/c1ccc(N2CCCCC2)o1	0	124*[fluorescence artefact?]	-9	0	-3	.
CC(=O)O/C(=C1\C[C@@H]2[C@H]3CC=C4C[C@@H](OC(C)=O)CC[C@]4(C)[C@@H]3CC[C@@]2(C)C1=O)C(F)(F)F	.	.	.	.	.	9
CCNC(C)(C)[C@@H](SS)c1ccc(Br)cc1	.	.	.	.	.	96*
Cc1ccnc(-n2c(C)cc(C=C3C(=O)N(C)C(=S)N(C)C3=O)c2C)c1	-5	52*	12	-5	-5	.
C[C@]12CC[C@H](O)C[C@@H]1CC[C@H]1[C@H]2CC[C@@]2(C)[C@H](C3=CC(=O)OC3)[C@H](O)C[C@]12O	.	.	.	.	.	16
CCOC(=O)c1c(NC(=O)c2c(N)n(CCCOC)c3nc4ccccc4nc23)sc2c1CCCC2	7	7	13	0	2	14
